From ChEMBL document CHEMBL1137681, “Design, synthesis and characterization of N9/N7-substituted 6-aminopurines as VEGF-R and EGF-R inhibitors” (Eur J Med Chem, 2009)
Calls of active or inactive are those of the source.

Tests used:
[1] = molecular target: Insulin-like growth factor 1 receptor (Homo sapiens) (UniProt P08069); assay: Inhibition of IGF1R up to 100 uM
Procedure, shortened: (§1)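 Buffer: HEPES-NaOH pH 7.5, Mg2+/Mn2+, vanadate, DTT, PEG20000, 1% DMSO. Incubated 30 °C for 80 min, stopped with 2% H3PO4, washed, and scintillation-counted. IC50 from 10 concentrations in singlicate.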

[2] = molecular target: T1, Serine/threonine-protein kinase PLK4 (Homo sapiens) (UniProt O00444); assay: Inhibition of SAK up to 100 uM
T1 sequence (whole entry): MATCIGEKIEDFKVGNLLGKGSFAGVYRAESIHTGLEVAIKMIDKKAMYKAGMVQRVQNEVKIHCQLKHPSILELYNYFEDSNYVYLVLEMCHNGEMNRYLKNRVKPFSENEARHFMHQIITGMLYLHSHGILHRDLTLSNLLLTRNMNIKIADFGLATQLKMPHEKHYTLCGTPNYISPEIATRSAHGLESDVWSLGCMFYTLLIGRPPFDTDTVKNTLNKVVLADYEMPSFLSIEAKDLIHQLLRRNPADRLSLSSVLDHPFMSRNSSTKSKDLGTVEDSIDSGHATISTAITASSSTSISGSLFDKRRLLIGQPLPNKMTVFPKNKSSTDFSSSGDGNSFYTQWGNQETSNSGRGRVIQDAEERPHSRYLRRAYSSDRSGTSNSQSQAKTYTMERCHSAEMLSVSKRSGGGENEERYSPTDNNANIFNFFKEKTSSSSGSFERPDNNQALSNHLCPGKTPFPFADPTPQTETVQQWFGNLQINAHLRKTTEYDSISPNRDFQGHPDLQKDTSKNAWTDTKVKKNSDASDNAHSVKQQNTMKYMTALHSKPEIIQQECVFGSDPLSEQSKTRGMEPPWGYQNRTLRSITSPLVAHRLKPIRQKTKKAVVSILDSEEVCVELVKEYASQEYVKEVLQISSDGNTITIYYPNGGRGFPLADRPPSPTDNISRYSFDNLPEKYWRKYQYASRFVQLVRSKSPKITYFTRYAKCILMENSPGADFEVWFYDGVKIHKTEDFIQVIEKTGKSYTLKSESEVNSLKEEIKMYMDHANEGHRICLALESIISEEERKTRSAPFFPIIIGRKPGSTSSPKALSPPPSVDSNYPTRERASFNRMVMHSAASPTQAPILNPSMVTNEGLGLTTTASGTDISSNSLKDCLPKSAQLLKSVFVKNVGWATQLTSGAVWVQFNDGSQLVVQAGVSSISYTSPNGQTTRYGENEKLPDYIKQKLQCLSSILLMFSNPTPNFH

[3] = molecular target: Cyclin-dependent kinase 4/cyclin D1 (Homo sapiens) (UniProt P11802+P24385); assay: Inhibition of CDK4/Cyclin D1 up to 100 uM; assay type: protein-complex assay
Procedure, shortened: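 Buffer: HEPES-NaOH pH 7.5, Mg2+/Mn2+, vanadate, DTT, PEG20000, 1% DMSO. Incubated 80 min at 30 °C, stopped with 2% H3PO4, washed with 0.9% NaCl, and counted by scintillation. IC50 from 10 concentrations, singlicate.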

[4] = molecular target: Focal adhesion kinase 1 (Homo sapiens) (UniProt Q05397); assay: Inhibition of FAK up to 100 uM; procedure, shortened: as §1
Focal adhesion kinase 1 (Homo sapiens), sequence (Q05397 2-1052 limits assumed): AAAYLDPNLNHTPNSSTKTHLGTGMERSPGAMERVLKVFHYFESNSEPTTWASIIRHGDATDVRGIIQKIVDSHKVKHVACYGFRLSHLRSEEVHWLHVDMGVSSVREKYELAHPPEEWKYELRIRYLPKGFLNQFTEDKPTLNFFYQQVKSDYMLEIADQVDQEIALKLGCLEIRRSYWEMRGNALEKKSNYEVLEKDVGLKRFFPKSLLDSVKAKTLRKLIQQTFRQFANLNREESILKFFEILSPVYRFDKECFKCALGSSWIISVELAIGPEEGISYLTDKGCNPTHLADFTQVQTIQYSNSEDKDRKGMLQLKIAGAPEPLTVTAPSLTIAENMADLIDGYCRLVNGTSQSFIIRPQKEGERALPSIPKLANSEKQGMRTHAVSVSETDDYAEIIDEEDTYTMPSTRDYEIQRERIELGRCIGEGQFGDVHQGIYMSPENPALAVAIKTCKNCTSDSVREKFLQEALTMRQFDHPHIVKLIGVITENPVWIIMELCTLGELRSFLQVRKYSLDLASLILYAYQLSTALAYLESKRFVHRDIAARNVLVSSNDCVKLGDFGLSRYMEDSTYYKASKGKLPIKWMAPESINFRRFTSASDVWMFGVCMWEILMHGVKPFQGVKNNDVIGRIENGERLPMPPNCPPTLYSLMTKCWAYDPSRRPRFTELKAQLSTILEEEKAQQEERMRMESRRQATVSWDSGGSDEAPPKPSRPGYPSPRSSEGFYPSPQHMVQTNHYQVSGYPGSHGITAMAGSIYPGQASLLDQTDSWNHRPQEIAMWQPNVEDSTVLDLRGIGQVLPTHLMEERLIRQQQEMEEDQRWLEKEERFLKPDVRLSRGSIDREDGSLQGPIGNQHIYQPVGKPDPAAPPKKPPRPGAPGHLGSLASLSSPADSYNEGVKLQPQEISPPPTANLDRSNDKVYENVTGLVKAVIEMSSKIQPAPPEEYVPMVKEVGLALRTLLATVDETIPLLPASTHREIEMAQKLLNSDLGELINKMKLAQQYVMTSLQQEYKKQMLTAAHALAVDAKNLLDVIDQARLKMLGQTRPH

[5] = molecular target: Insulin receptor (Homo sapiens) (UniProt P06213); assay: Inhibition of INSR up to 100 uM
Insulin receptor (Homo sapiens), sequence (P06213 28-758 limits assumed): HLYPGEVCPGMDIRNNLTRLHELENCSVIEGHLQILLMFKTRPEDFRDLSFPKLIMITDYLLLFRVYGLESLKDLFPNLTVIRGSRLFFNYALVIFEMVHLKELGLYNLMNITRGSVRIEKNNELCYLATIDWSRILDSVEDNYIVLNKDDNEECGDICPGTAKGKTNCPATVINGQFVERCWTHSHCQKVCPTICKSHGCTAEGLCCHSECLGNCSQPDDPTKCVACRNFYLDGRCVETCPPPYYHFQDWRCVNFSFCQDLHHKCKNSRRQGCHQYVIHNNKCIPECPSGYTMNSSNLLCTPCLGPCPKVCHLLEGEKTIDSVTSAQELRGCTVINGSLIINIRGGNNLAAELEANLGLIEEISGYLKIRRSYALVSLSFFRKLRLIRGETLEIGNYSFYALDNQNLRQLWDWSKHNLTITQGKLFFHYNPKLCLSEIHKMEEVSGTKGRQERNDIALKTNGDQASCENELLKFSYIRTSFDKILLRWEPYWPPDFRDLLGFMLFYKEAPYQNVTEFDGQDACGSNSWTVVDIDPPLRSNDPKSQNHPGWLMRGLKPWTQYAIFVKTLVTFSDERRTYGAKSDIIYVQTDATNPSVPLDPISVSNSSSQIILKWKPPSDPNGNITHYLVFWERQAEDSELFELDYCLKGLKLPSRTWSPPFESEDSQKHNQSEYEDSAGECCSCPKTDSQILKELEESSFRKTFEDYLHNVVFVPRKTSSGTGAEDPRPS
Insulin receptor (Homo sapiens), sequence (P06213 763-1382 limits assumed): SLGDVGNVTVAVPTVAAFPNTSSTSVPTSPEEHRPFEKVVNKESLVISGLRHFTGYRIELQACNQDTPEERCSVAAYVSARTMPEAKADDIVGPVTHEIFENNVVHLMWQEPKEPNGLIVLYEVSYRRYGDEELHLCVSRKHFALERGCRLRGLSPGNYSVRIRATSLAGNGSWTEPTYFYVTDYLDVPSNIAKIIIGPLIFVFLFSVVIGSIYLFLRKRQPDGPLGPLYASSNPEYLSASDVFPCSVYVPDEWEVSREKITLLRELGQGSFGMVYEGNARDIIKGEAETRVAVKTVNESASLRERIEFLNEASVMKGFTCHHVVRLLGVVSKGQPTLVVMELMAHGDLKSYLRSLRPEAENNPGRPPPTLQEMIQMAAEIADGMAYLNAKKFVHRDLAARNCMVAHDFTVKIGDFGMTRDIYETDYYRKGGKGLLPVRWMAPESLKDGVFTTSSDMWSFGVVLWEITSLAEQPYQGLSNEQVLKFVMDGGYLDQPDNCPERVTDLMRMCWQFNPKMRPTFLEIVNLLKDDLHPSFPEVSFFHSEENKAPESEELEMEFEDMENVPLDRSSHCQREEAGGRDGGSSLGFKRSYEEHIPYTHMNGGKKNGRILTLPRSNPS

[6] = molecular target: Casein kinase II subunit alpha (Homo sapiens) (UniProt P68400); assay: Inhibition of CK2alpha1
Casein kinase II subunit alpha (Homo sapiens), sequence (P68400 whole entry, looked up): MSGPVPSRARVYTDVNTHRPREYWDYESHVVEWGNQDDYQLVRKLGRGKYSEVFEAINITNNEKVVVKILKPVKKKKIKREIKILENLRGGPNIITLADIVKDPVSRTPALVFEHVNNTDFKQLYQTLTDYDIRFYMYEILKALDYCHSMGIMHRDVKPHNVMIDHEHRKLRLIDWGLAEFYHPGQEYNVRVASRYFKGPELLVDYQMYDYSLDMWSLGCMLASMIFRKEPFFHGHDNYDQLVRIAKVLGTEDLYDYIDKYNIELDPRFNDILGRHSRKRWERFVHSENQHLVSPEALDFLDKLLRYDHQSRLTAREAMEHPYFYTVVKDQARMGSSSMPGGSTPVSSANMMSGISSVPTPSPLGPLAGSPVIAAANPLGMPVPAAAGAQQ
Procedure, shortened: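 Run in HEPES-NaOH pH 7.5 with MgCl2, MnCl2, orthovanadate, DTT, PEG20000 and 1% DMSO at 30 °C for 80 min. IC50 from 10 concentrations, singlicate.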

[7] = molecular target: RAC-alpha serine/threonine-protein kinase (Homo sapiens) (UniProt P31749); assay: Inhibition of AKT1 up to 100 uM
RAC-alpha serine/threonine-protein kinase (Homo sapiens), sequence (P31749 whole entry): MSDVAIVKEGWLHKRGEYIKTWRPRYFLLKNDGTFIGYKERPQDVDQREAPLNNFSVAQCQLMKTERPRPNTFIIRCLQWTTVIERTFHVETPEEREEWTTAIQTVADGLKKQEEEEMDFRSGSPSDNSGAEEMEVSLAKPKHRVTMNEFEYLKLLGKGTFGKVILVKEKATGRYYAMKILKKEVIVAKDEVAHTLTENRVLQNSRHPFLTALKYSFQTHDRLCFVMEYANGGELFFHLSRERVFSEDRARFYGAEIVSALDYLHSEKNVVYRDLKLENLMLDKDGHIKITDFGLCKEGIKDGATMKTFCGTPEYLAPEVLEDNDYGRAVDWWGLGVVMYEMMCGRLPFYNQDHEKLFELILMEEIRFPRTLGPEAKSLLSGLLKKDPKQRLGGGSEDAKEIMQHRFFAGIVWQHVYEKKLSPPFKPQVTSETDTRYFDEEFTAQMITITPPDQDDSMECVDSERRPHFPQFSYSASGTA
Procedure, shortened: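 Radiometric kinase assay with recombinant AKT1 (50–400 ng) and GSK3(14-27) peptide substrate. Incubated 80 min at 30 °C, stopped with 2% H3PO4, washed with 0.9% NaCl. IC50 from 10 concentrations in singlicate.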

[8] = molecular target: T2, Ephrin type-B receptor 4 (Homo sapiens) (UniProt P54760); assay: Inhibition of EPHB4 up to 100 uM; procedure, shortened: as §1
T2 sequence (whole entry): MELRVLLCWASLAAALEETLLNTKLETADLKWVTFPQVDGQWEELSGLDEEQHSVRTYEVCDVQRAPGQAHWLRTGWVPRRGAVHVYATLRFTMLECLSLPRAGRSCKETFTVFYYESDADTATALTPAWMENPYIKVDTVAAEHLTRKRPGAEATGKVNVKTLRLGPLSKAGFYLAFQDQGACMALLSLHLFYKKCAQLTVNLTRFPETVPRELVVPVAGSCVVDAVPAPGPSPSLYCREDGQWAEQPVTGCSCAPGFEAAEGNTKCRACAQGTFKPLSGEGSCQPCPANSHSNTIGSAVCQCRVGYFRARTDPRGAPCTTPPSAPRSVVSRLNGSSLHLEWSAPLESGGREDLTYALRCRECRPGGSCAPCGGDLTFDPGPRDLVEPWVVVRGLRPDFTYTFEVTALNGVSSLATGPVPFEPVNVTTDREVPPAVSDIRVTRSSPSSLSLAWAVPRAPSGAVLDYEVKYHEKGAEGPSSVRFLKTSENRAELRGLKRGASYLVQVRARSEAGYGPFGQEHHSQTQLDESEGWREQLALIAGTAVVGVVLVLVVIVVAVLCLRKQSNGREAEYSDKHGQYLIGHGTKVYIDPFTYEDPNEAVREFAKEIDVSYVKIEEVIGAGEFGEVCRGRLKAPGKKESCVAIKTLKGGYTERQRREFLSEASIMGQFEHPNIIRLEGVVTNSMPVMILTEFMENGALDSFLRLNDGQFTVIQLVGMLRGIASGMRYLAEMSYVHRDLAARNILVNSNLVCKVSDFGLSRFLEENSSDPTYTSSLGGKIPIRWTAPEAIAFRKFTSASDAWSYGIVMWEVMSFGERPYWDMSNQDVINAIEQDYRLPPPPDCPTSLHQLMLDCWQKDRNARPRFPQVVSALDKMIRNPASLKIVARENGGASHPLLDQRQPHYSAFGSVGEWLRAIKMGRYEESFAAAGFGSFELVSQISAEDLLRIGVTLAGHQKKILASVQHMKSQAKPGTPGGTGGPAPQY

[9] = molecular target: Platelet-derived growth factor receptor beta (Homo sapiens) (UniProt P09619); assay: Inhibition of PDGFRbeta up to 100 uM
Platelet-derived growth factor receptor beta (Homo sapiens), sequence (P09619 whole entry): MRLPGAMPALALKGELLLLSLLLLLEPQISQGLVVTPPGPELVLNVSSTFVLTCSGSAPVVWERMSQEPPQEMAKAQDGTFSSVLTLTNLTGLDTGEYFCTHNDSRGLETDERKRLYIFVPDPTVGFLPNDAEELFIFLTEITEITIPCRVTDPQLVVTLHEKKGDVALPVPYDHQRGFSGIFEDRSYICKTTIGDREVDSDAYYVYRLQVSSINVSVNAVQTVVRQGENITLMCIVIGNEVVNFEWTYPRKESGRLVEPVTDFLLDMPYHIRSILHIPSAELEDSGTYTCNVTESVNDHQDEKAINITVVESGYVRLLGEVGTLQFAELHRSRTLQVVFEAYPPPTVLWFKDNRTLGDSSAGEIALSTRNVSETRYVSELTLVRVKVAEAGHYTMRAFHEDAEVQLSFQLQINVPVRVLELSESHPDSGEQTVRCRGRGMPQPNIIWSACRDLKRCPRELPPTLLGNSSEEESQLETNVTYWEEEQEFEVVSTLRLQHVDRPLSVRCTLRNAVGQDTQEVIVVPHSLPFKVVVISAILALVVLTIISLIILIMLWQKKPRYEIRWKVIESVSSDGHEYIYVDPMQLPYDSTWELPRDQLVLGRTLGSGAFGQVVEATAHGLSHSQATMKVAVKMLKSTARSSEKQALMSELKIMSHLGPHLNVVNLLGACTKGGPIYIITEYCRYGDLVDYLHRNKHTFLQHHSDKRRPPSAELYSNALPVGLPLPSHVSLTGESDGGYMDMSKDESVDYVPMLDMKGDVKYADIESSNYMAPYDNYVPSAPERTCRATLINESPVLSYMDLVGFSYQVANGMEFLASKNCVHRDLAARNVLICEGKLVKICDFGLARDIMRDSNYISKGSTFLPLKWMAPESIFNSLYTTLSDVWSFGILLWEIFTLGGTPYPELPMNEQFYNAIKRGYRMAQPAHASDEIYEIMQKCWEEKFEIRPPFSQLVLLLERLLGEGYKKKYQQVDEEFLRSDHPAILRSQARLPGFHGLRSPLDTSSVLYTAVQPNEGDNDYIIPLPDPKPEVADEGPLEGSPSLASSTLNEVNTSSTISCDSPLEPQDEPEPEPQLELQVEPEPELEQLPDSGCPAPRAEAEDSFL

[10] = molecular target: Receptor-type tyrosine-protein kinase FLT3 (Homo sapiens) (UniProt P36888); assay: Inhibition of FLT3 up to 100 uM

Measured: inhibition

Nc1ncnc2ncn(CC(=O)c3ccccc3)c12
inactive: [1] | [2] | [3] | [4] | [5] | [6] | [7] | [8] | [9] | [10]

CN(C)c1ncnc2c1ncn2CC(=O)c1c[nH]c2ccccc12
inactive: [1] | [2] | [3] | [4] | [5] | [6] | [7] | [8] | [9] | [10]

COc1ncnc2ncn(CC(=O)c3ccccc3)c12
inactive: [1] | [2] | [3] | [4] | [5] | [6] | [7] | [8] | [9] | [10]

Nc1ncnc2c1ncn2CC(=O)c1cccnc1
inactive: [1] | [2] | [3] | [4] | [5] | [6] | [7] | [8] | [9] | [10]

Nc1ncnc2ncn(CC(=O)c3c[nH]c4ccccc34)c12
inactive: [1] | [2] | [3] | [4] | [5] | [6] | [7] | [8] | [9] | [10]

Nc1ncnc2c1ncn2CC(=O)c1ccccc1
inactive: [1] | [2] | [3] | [4] | [5] | [6] | [7] | [8] | [9] | [10]

COc1ncnc2c1ncn2CC(=O)c1ccccc1
inactive: [1] | [2] | [3] | [4] | [5] | [6] | [7] | [8] | [9] | [10]

Nc1ncnc2c1ncn2CC(=O)c1c[nH]c2ccccc12
inactive: [1] | [2] | [3] | [4] | [5] | [6] | [7] | [8] | [9] | [10]

Nc1ncnc2c1ncn2CC(=O)c1ccccn1
inactive: [1] | [2] | [3] | [4] | [5] | [6] | [7] | [8] | [9] | [10]
